Compound activity: PubChem, Broad Institute
AF4-AF9 inh – inhibitors of AF4 peptide binding to AF9, primary screen, biochemical, AlphaScreen, biotin-AF4 peptide, FLAG-AF9, single point; Protein AF-9 (Homo sapiens), P42568; inhibition, % at 10 µM; actives 0.47% (n = 350,000);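 active = every replicate reaching a set inhibition limit, whatever the replicate mean, cut at about 25% in these data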
GSIS activator – GLuc luminescence reporter in INS-1E cells, primary screen for activators of glucose-dependent secretion of insulin. INS-1E GLuc reporter insulin secretion, 2-3 h. activation, % at 16.6 µM. actives 0.61% (n = 370,000);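 active = lowest replicate activation of at least 40%, so every replicate reaches that level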
EWS-Fli inh – EWS/Fli-driven NR0B1 reporter inhibitors, primary screen, A673 cells, NR0B1 luciferase, luminescence, MLPCN library. viability-normalised. inhibition, % at 12.6 µM. actives 0.67% (n = 350,000). AID 651661, 2012;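 active = mean inhibition of at least 50% after viability correction, with every replicate also passing that limit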;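 note: firefly luciferase signal divided by Alamar Blue viability fluorescence both relative to DMSO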
PGC1a acetyl inh – inhibitors of PGC1a acetylation signal, primary screen, cell-based, U2OS, AlphaScreen, inhibitor mode. AlphaScreen anti-acetyl-lysine; with virally co-expressed GCN5 acetyltransferase. inhibition, % at 15.6 µM. actives 0.17% (n = 350,000). AID 651687, 2012;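 active = every replicate shows inhibition of at least 40%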
PAX8 inh HTS – inhibitors of PAX8-driven TPO luciferase reporter, primary screen, RMG-I cells, single concentration; SteadyGlo, 24 h; inhibition, % at 12.6 µM; actives 1.2% (n = 360,000);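 active = mean replicate inhibition at least 60% with every replicate also reaching 60%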;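 note: luciferase light reporting Pax8 driven TPO promoter activity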
XiGFP reactiv – activators of inactive X chromosome reactivation, primary screen, imaging, XiGFP fibroblasts, GFP high-content imaging, set 2; XiGFP mouse fibroblasts, % GFP-positive cells imaging, 3 d; cells co-treated with 5-aza-dC sensitizer; scaled so ellipticine positive control = 100%; activation, % at 7.58 µM; actives 0.055% (n = 360,000);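 active = mean normalized replicate activation at least 10% and every replicate at or above 10%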
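Material: XiGFP fibroblasts, SV40-immortalized; Buffer or medium: DMEM containing 5-aza-dC; Compound dosing: single point; Times: 3 days compound exposure.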
Numbers stand for hits; 0 = inactive; ? = inconclusive; - = not tested or not shown. Rows were chosen to be rich in hits. Some 2.1% of all compounds tested hit in one or more screens of this group.

SMILES	AF4-AF9 inh	GSIS activator	EWS-Fli inh	PGC1a acetyl inh	PAX8 inh HTS	XiGFP reactiv
O=C(O)C1CCN(C(=O)CSc2nc3ccccc3c(=O)n2Cc2ccccc2)CC1	0	43	0	0	0	0
C[C@@H]1CCCCO[C@@H](CN(C)CC2CCCCC2)[C@@H](C)CN([C@@H](C)CO)C(=O)c2cc(NC(=O)Nc3ccc4c(c3)OCO4)ccc2O1	0	0	0	0	0	0
COC(=O)Cn1c(=O)c(C(=O)CCl)c(N)n(Cc2ccccc2)c1=O	0	0	?	0	63	0
c1ccc(-c2cn3nc(-c4ccccc4)c(-c4ccccc4)nc3n2)cc1	-	-	-	0	0	-
CCOC(=O)C1=C(C)Nc2ccccc2N=C1NC(=O)c1oc2ccccc2c1COC	0	0	0	0	65	0
CC(C)Cc1nc2n[nH]c(N)c2c2c1CCCC2	-	-	-	0	-	-
Nc1ccc(-c2nc3ccc(N)cc3s2)cc1	0	0	0	0	0	0
Cc1cc(N=Nc2ccc(Cl)cc2)cc(CN2CCCC2)c1O	48.9	0	0	0	0	0
C[C@H]1CN([C@@H](C)CO)S(=O)(=O)c2ccc(C#CCN(C)C)cc2O[C@H]1CN(C)C(=O)C1CCCCC1	0	0	0	0	0	0
COc1ccc(OC)c(COC(=O)c2cc([N+](=O)[O-])ccc2N2CCOCC2)c1	0	0	65	0	0	0
COc1ccccc1-c1cnc2c(c1)C(=O)N([C@H](C)CO)C[C@@H](C)[C@@H](CN(C)C(C)=O)O2	0	42	0	0	-	0
C[C@@H]1CN([C@@H](C)CO)C(=O)c2cc(C3=CCCCC3)cnc2O[C@@H]1CN(C)C(=O)c1ccc2c(c1)OCO2	0	0	0	0	0	0
Cc1ccc(S(=O)(=O)N(C)C)cc1NC(=O)CSc1ncc(C(F)(F)F)cc1Cl	0	0	0	-	0	0
O=C(O)c1ccc(Oc2ccc(C(F)(F)F)cn2)cc1	0	0	0	0	0	0
O=S(=O)(c1ccc(-c2csc(Nc3ccc(F)cc3)n2)cc1)N1CCCC1	0	0	0	0	0	0
Cc1ccc(N/C=C/C(=O)c2cccs2)cc1	0	0	59	0	0	0
C[C@@H]1CN([C@@H](C)CO)C(=O)Cc2cc(NC(=O)CCN3CCOCC3)ccc2O[C@@H]1CN(C)C(=O)Nc1ccccc1	-	0	0	0	0	0
COc1cccc(N(C(=O)c2ccco2)c2nc(-c3sc(NC(=O)c4ccco4)nc3C)cs2)c1	-	0	0	0	99	0
COc1cc(/C=N/NC(=O)c2cc(-c3c(C)nn(-c4ccccc4)c3C)n[nH]2)ccc1O	0	0	0	-	69.4	0
Cc1ccc(O)c(-c2cc(C(=O)Nc3ccc(S(=O)(=O)N4CC(C)OC(C)C4)cc3)[nH]n2)c1 (centres undefined)	-	-	-	0	0	-
CCCCCCCCCCCCCCCC[n+]1cccc(C(=O)N(CC)CC)c1	0	-	0	0	64	0
CCCCC[C@@H](/C=C/C1C(=O)C=C[C@H]1C/C=C\CCCC(=O)OC)OC(C)=O (some centres undefined)	0	46.4	0	0	0	0
O=C(COC(=O)c1cc(-c2cccs2)nn1-c1ccccc1)Nc1cccc([N+](=O)[O-])c1	0	0	0	0	0	0
CCn1nnnc1NCc1ccc(OCc2c(F)cccc2Cl)c(OC)c1	0	43	0	0	0	0
COc1ccc2c3c(n(C)c2c1)[C@H](CO)N(C(=O)Nc1ccc(F)cc1)CC31CCN(S(=O)(=O)c2cccc(C)c2)CC1	0	0	0	0	89	0
Cc1cc(C)nc(Nc2nc(C(N)Cc3ccc(F)cc3)cs2)n1 (centres undefined)	0	0	0	-	84	0
O=C(CN1C(=O)C2CC=CCC2C1=O)Nc1nccs1 (centres undefined)	-	0	-	50.1	-	-
CCCNC(=O)Nc1ccc2c(c1)OC[C@@H](C)N(Cc1ccc(-c3ccccn3)cc1)C[C@@H](C)[C@H](OC)CN(C)C2=O	0	0	0	0	95	0
COc1ccc2[nH]c(=O)c(CN(CCc3ccccc3)C(C)=O)cc2c1	-	0	-	0	-	-
